The values below come from ChEMBL document CHEMBL1142037, “Cyclization-activated prodrugs. Synthesis, reactivity and toxicity of dipeptide esters of paracetamol” (Bioorg Med Chem Lett, 2005).

A short description of data set [1]: Rate constant for release of paracetamol was determined. Format: ADME.
Data set [2] in a line: Half life required for the release of paracetamol. Format: ADME.
The nature of data set [3]: Relative rate constant for release of paracetamol was determined. The data set is classed as ADME.
For a further data set, the species on record is Mus musculus. The data set can be described thus: Effect on glutathione levels in mice. Format: functional. An outline of the steps:
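Male BALB/c mice (17–21 g, 5 weeks old), four per group, given a single ip dose of 3.3 mmol/kg in 30% propyleneglycol. Controls received vehicle ip. Livers were taken 2 h after dosing and kept on ice. Reduced glutathione in liver homogenate was measured at once with DTNB and reported as µmol/g tissue.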

On to `CC(=O)Nc1ccc(OC(=O)[C@H](C)NC(=O)CN)cc1.O=C(O)C(F)(F)F`, for which, in data set [1], the K obs was found to be 0.0134 s⁻¹. The same molecule displayed a T1/2 in data set [2] of 0.9 min. This molecule showed a Krelative in data set [3] of 0.94.

As for `CC(=O)Nc1ccc(OC(=O)CNC(=O)[C@@H](N)Cc2ccccc2)cc1.O=C(O)C(F)(F)F`, the K obs in data set [1] was found to be 0.000821 s⁻¹. The same molecule returned a T1/2 in data set [2] of 14 min. In the data set filed under Mus musculus, this molecule registered a Glutathione levels of 2.68 umol/g tissue. Moreover, in data set [3], the Krelative worked out at 0.06.

For `CNCC(=O)NCC(=O)Oc1ccc(NC(C)=O)cc1.O=C(O)C(F)(F)F`, the K obs result in data set [1] was “Too fast to be monitored”.

Take `CC(=O)Nc1ccc(OC(=O)CNC(=O)[C@H](C)N)cc1.O=C(O)C(F)(F)F`: the K obs in data set [1] is 0.0034 s⁻¹. Also, the T1/2 in data set [2] came out at 3 min. Also, in data set [3], the Krelative is recorded as 0.24.

In data set [1], `CC(=O)Nc1ccc(OC(=O)[C@H](Cc2ccccc2)NC(=O)CN)cc1.O=C(O)C(F)(F)F` registered a K obs of 0.00564 s⁻¹. In addition, the T1/2 in data set [2] amounted to 2 min. The molecule also came in with a Glutathione levels in the data set listed under Mus musculus of 3.74 umol/g tissue. In addition, the Krelative in data set [3] came out at 0.4.

The molecule `CC(=O)Nc1ccc(OC(=O)CNC(=O)CN)cc1.O=C(O)C(F)(F)F` had a K obs in data set [1] of 0.0143 s⁻¹. In data set [2], this molecule displayed a T1/2 of 0.8 min. In data set [3], this molecule displayed a Krelative of 1.

In the case of `CC(=O)Nc1ccc(OC(=O)CN(C)C(=O)CN)cc1.O=C(O)C(F)(F)F`, the K obs result in data set [1] is reported as “Too fast to be monitored”.

The molecule `CC(=O)Nc1ccc(OC(=O)CNC(=O)[C@@H]2CCCN2)cc1.O=C(O)C(F)(F)F` gave a K obs in data set [1] of 0.0059 s⁻¹. In data set [2], this molecule gave a T1/2 of 2 min. The molecule further had a Krelative in data set [3] of 0.41.

The molecule `CC(=O)Nc1ccc(OC(=O)CNC(=O)[C@@H](N)C(C)C)cc1.O=C(O)C(F)(F)F` registered a K obs in data set [1] of 0.00071 s⁻¹. The molecule also gave a T1/2 in data set [2] of 16 min. The Glutathione levels in the data set listed under Mus musculus is given as 3.87 umol/g tissue. The Krelative in data set [3] came out at 0.05.

Consider `CC(=O)Nc1ccc(OC(=O)[C@@H](NC(=O)CN)C(C)C)cc1.O=C(O)C(F)(F)F`, for which the K obs in data set [1] turned out to be 0.00057 s⁻¹. For the same molecule, the T1/2 in data set [2] turned out to be 20 min. Further, the Krelative in data set [3] is given as 0.04.

As to `CC(=O)Nc1ccc(OC(=O)[C@@H]2CCCN2C(=O)CN)cc1.O=C(O)C(F)(F)F`, in data set [1], the K obs entry is listed as “Too fast to be monitored”.
